Source: ChEMBL document CHEMBL2062453, “Lead optimization through VLAK protocol: new annelated pyrrolo-pyrimidine derivatives as antitumor agents” (2012)

What was measured:
Assay type in all cases: functional
[1] = tested on: NCI-H522; experiment: Cytotoxicity against human NCI-H522 cells assessed as cell growth at 10 uM after 48 hrs by SRB assay relative to control; details: NCI-H522, 48 h, read-out: Activity
[2] = tested on: OVCAR-5; experiment: Cytotoxicity against human OVCAR5 cells assessed as cell growth at 10 uM after 48 hrs by SRB assay relative to control; details: OVCAR-5, 48 h, read-out: Activity
[3] = tested on: UO-31; experiment: Cytotoxicity against human UO31 cells assessed as cell growth at 10 uM after 48 hrs by SRB assay relative to control; details: UO-31, 48 h, read-out: Activity
In short: (§1)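 NCI single-dose primary screen across about 60 human tumour lines. Each line was inoculated and preincubated on microtiter plates, then exposed to one concentration of agent for 48 h. Growth is reported as percent growth (G%) of treated cells versus untreated control cells.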

[4] = tested on: DU-145; experiment: Cytotoxicity against human DU145 cells assessed as cell growth at 10 uM after 48 hrs by SRB assay relative to control; details: DU-145, 48 h, read-out: Activity
In short: (§2)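 NCI primary screen of about 60 human tumour lines. Cells inoculated and preincubated, then a single test concentration added and cultures incubated 48 h. Result given as percent growth (G%) of treated versus untreated control cells.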

[5] = tested on: SK-OV-3; experiment: Cytotoxicity against human SKOV3 cells assessed as cell growth at 10 uM after 48 hrs by SRB assay relative to control; details: SK-OV-3, 48 h, read-out: Activity
[6] = tested on: EKVX; experiment: Cytotoxicity against human EKVX cells assessed as cell growth at 10 uM after 48 hrs by SRB assay relative to control; details: read-out: Activity; in short: as §2
[7] = tested on: SF-268; experiment: Cytotoxicity against human SF268 cells assessed as cell growth at 10 uM after 48 hrs by SRB assay relative to control; details: SF-268, 48 h, read-out: Activity
[8] = tested on: CCRF-CEM; experiment: Cytotoxicity against human CCRF-CEM cells assessed as cell growth at 10 uM after 48 hrs by SRB assay relative to control; details: read-out: Activity; in short: as §2
[9] = tested on: HL-60(TB); experiment: Cytotoxicity against human HL-60(TB) cells assessed as cell growth at 10 uM after 48 hrs by SRB assay relative to control; details: HL-60, 48 h, read-out: Activity
[10] = tested on: IGROV-1; experiment: Cytotoxicity against human IGROV1 cells assessed as cell growth at 10 uM after 48 hrs by SRB assay relative to control; details: IGROV-1, 48 h, read-out: Activity; in short: as §2
[11] = tested on: RPMI-8226; experiment: Cytotoxicity against human RPMI8226 cells assessed as cell growth at 10 uM after 48 hrs by SRB assay relative to control; details: RPMI-8226, 48 h, read-out: Activity
[12] = tested on: A549; experiment: Cytotoxicity against human A549 cells assessed as cell growth at 10 uM after 48 hrs by SRB assay relative to control; details: A549, 48 h, read-out: Activity; in short: as §2
[13] = tested on: UACC-257; experiment: Cytotoxicity against human UACC257 cells assessed as cell growth at 10 uM after 48 hrs by SRB assay relative to control; details: UACC-257, 48 h, read-out: Activity; in short: as §1
[14] = tested on: Hs-578T; experiment: Cytotoxicity against human Hs578T cells assessed as cell growth at 10 uM after 48 hrs by SRB assay relative to control; details: read-out: Activity; in short: as §2
[15] = tested on: SF-539; experiment: Cytotoxicity against human SF539 cells assessed as cell growth at 10 uM after 48 hrs by SRB assay relative to control; details: SF-539, 48 h, read-out: Activity
[16] = tested on: ACHN; experiment: Cytotoxicity against human ACHN cells assessed as cell growth at 10 uM after 48 hrs by SRB assay relative to control; details: read-out: Activity; in short: as §2
[17] = tested on: RXF 393; experiment: Cytotoxicity against human RXF393 cells assessed as cell growth at 10 uM after 48 hrs by SRB assay relative to control; details: RXF 393, 48 h, read-out: Activity
[18] = tested on: OVCAR-4; experiment: Cytotoxicity against human OVCAR4 cells assessed as cell growth at 10 uM after 48 hrs by SRB assay relative to control; details: OVCAR-4, 48 h, read-out: Activity
[19] = tested on: HOP-92; experiment: Cytotoxicity against human HOP92 cells assessed as cell growth at 10 uM after 48 hrs by SRB assay relative to control; details: HOP-92, 48 h, read-out: Activity; in short: as §2
[20] = tested on: HT-29; experiment: Cytotoxicity against human HT-29 cells assessed as cell growth at 10 uM after 48 hrs by SRB assay relative to control; details: HT-29, 48 h, read-out: Activity; in short: as §2
[21] = tested on: NCI-H460; experiment: Cytotoxicity against human NCI-H460 cells assessed as cell growth at 10 uM after 48 hrs by SRB assay relative to control; details: NCI-H460, 48 h, read-out: Activity
[22] = tested on: LOX IMVI; experiment: Cytotoxicity against human LOXIMVI cells assessed as cell growth at 10 uM after 48 hrs by SRB assay relative to control; details: read-out: Activity; in short: as §2
[23] = tested on: NCI/ADR-RES; experiment: Cytotoxicity against human NCI/ADR-RES cells assessed as cell growth at 10 uM after 48 hrs by SRB assay relative to control; details: read-out: Activity
[24] = tested on: U-251; experiment: Cytotoxicity against human U251 cells assessed as cell growth at 10 uM after 48 hrs by SRB assay relative to control; details: U-251, 48 h, read-out: Activity; in short: as §1
[25] = tested on: MOLT-4; experiment: Cytotoxicity against human MOLT4 cells assessed as cell growth at 10 uM after 48 hrs by SRB assay relative to control; details: MOLT-4, 48 h, read-out: Activity
[26] = tested on: SK-MEL-5; experiment: Cytotoxicity against human SK-MEL-5 cells assessed as cell growth at 10 uM after 48 hrs by SRB assay relative to control; details: SK-MEL-5, 48 h, read-out: Activity
[27] = tested on: NCI-H322M; experiment: Cytotoxicity against human NCI-H322M cells assessed as cell growth at 10 uM after 48 hrs by SRB assay relative to control; details: read-out: Activity
[28] = tested on: SNB-19; experiment: Cytotoxicity against human SNB19 cells assessed as cell growth at 10 uM after 48 hrs by SRB assay relative to control; details: SNB-19, 48 h, read-out: Activity
[29] = tested on: UACC-62; experiment: Cytotoxicity against human UACC62 cells assessed as cell growth at 10 uM after 48 hrs by SRB assay relative to control; details: UACC-62, 48 h, read-out: Activity; in short: as §1
[30] = tested on: SF-295; experiment: Cytotoxicity against human SF295 cells assessed as cell growth at 10 uM after 48 hrs by SRB assay relative to control; details: SF-295, 48 h, read-out: Activity
[31] = tested on: T47D; experiment: Cytotoxicity against human T47D cells assessed as cell growth at 10 uM after 48 hrs by SRB assay relative to control; details: read-out: Activity; in short: as §1
[32] = tested on: SR; experiment: Cytotoxicity against human SR cells assessed as cell growth at 10 uM after 48 hrs by SRB assay relative to control; details: read-out: Activity; in short: as §1
[33] = tested on: M14; experiment: Cytotoxicity against human M14 cells assessed as cell growth at 10 uM after 48 hrs by SRB assay relative to control; details: M14, 48 h, read-out: Activity; in short: as §2
[34] = tested on: SK-MEL-28; experiment: Cytotoxicity against human SK-MEL-28 cells assessed as cell growth at 10 uM after 48 hrs by SRB assay relative to control; details: SK-MEL-28, 48 h, read-out: Activity

**Q.** `CCOC(=O)CCCn1c(C)c(C)c2c1N=C(SC)N1CC(=O)N=C21` was tested. Which growth at 10 µM [1] did it give?
**A.** The growth at 10 µM was 97%.

**Q.** And the growth at 10 µM [2]?
**A.** The growth at 10 µM was 125%.

**Q.** And the growth at 10 µM [3]?
**A.** The growth at 10 µM was 81%.

**Q.** What about the growth at 10 µM [4] of the same molecule?
**A.** The growth at 10 µM was 149%.

**Q.** And the growth at 10 µM [5]?
**A.** The growth at 10 µM was 127%.

**Q.** And the growth at 10 µM [6]?
**A.** The growth at 10 µM was 104%.

**Q.** What about the growth at 10 µM [7] of the same molecule?
**A.** Its growth at 10 µM is 132%.

**Q.** And the growth at 10 µM [8]?
**A.** Its growth at 10 µM is 100%.

**Q.** And the growth at 10 µM [9]?
**A.** Its growth at 10 µM is 94%.

**Q.** And the growth at 10 µM [10]?
**A.** Its growth at 10 µM is 98%.

**Q.** And the growth at 10 µM [11]?
**A.** The growth at 10 µM was 95%.

**Q.** What about the growth at 10 µM [12] of the same molecule?
**A.** The growth at 10 µM was 102%.

**Q.** What about the growth at 10 µM [13] of the same molecule?
**A.** The growth at 10 µM was 111%.

**Q.** And the growth at 10 µM [14]?
**A.** The growth at 10 µM was 120%.

**Q.** What about the growth at 10 µM [15] of the same molecule?
**A.** The growth at 10 µM was 95%.

**Q.** And the growth at 10 µM [16]?
**A.** The growth at 10 µM was 110%.

**Q.** What about the growth at 10 µM [17] of the same molecule?
**A.** Its growth at 10 µM is 121%.

**Q.** What about the growth at 10 µM [18] of the same molecule?
**A.** Its growth at 10 µM is 100%.

**Q.** What about the growth at 10 µM [19] of the same molecule?
**A.** The growth at 10 µM was 89%.

**Q.** And the growth at 10 µM [20]?
**A.** Its growth at 10 µM is 109%.

**Q.** What about the growth at 10 µM [21] of the same molecule?
**A.** The growth at 10 µM was 110%.

**Q.** And the growth at 10 µM [22]?
**A.** Its growth at 10 µM is 101%.

**Q.** What about the growth at 10 µM [23] of the same molecule?
**A.** Its growth at 10 µM is 112%.

**Q.** And the growth at 10 µM [24]?
**A.** Its growth at 10 µM is 105%.

**Q.** What about the growth at 10 µM [25] of the same molecule?
**A.** Its growth at 10 µM is 98%.

**Q.** And the growth at 10 µM [26]?
**A.** Its growth at 10 µM is 100%.

**Q.** What about the growth at 10 µM [27] of the same molecule?
**A.** The growth at 10 µM was 111%.

**Q.** And the growth at 10 µM [28]?
**A.** The growth at 10 µM was 108%.

**Q.** And the growth at 10 µM [29]?
**A.** Its growth at 10 µM is 106%.

**Q.** And the growth at 10 µM [30]?
**A.** The growth at 10 µM was 113%.

**Q.** And the growth at 10 µM [31]?
**A.** Its growth at 10 µM is 95%.

**Q.** What about the growth at 10 µM [32] of the same molecule?
**A.** The growth at 10 µM was 119%.

**Q.** What about the growth at 10 µM [33] of the same molecule?
**A.** The growth at 10 µM was 106%.

**Q.** What about the growth at 10 µM [34] of the same molecule?
**A.** Its growth at 10 µM is 114%.

**Q.** What does the source list for `CSC1=Nc2c(c(C)c(C)n2CCCC(=O)O)C2=NC(=O)CN12`?
**A.** growth at 10 µM [1]: 94%; growth at 10 µM [2]: 117%; growth at 10 µM [3]: 88%; growth at 10 µM [4]: 118%; growth at 10 µM [5]: 113%; growth at 10 µM [6]: 105%; growth at 10 µM [7]: 114%; growth at 10 µM [8]: 105%; growth at 10 µM [9]: 95%; growth at 10 µM [10]: 101%; growth at 10 µM [11]: 110%; growth at 10 µM [12]: 117%; growth at 10 µM [13]: 120%; growth at 10 µM [14]: 114%; growth at 10 µM [15]: 86%; growth at 10 µM [16]: 108%; growth at 10 µM [17]: 122%; growth at 10 µM [18]: 104%; growth at 10 µM [19]: 92%; growth at 10 µM [20]: 108%; growth at 10 µM [21]: 105%; growth at 10 µM [22]: 93%; growth at 10 µM [23]: 114%; growth at 10 µM [24]: 107%; growth at 10 µM [25]: 103%; growth at 10 µM [26]: 101%; growth at 10 µM [27]: 112%; growth at 10 µM [28]: 107%; growth at 10 µM [29]: 111%; growth at 10 µM [30]: 122%; growth at 10 µM [31]: 103%; growth at 10 µM [32]: 122%; growth at 10 µM [33]: 110%; growth at 10 µM [34]: 110%
